The entries come from a sample that favours hits as a whole.
T cruzi HTS: blocks T. cruzi growth inside host cells | AID 651903 | activity score (inhibition), % at 5.01 µM | 22,000 tested, 4.9% active | intracellular Trypanosoma cruzi in host cells, plate reader; in the data active means activity score above about 55%;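 further: parasites and compound incubated about four days before reading; 0% = median of neutral control wells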
INS-1E ATP HTS: preserves ATP levels in cytokine-treated INS-1E cells; protection from cytokine-induced ATP loss, % at 10 µM; 20,000 tested, 0.1% active; AID 488910; INS-1E cytokine-induced death, ATP luminescence, 48 h; normalised: neutral wells 0, positive control 100;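 active means mean replicate protection from cytokine-induced ATP loss at least 50% and at least 75% of replicates each reaching 50%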
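Test system: INS-1E rat cells | Quantity: 8000 cells per well | Medium: Phenol-red-free RPMI with 5% fetal bovine serum | Reagent: Cytokine cocktail of IFN-γ, TNF-α and IL-1β | Doses: One compound concentration, pin transfer | Timing: 48 h co-treatment, 10 min post-lysis read | Technique: Luminescent ATP assay (CellTiter-Glo)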
A1 apoptosis 2: blocks A1, raising caspase activity. MEF A1-2A-BIM cells, caspase-Glo luminescence, 3 h; percent of clofoctol response, DMSO zero. caspase activation, % (no concentration beside the values). 24,000 tested, under 10 active. AID 2465; in the data active means caspase activation above about 5.9%
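Material: A1-2A-BIM-expressing MEF cells. Buffer or medium: RPMI-1640 plus 10% FBS. Incubation: cells settled overnight, compound exposure 3 h at 37 °C, 5% CO2. Signal: Caspase-Glo 3/7 luminescence, 1 h at room temperature.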
Active calls of the source: *; . = no result shown.

SMILES	T cruzi HTS	INS-1E ATP HTS	A1 apoptosis 2
COc1ccc(CN(C)C[C@@H]2Oc3ccc(NS(=O)(=O)c4ccc(C)cc4)cc3CC(=O)N([C@@H](C)CO)C[C@@H]2C)cc1	46.2	-1.0	0.5
Cc1ccc(S(=O)(=O)Nc2cccc3c2O[C@H](CN(C)Cc2ccc(C(=O)Nc4ccccc4N)cc2)[C@@H](C)CN([C@@H](C)CO)C3=O)cc1	44.0	0.2	2.1
C[C@@H]1CN([C@H](C)CO)C(=O)c2cc(NC(=O)Nc3ccccc3)ccc2O[C@@H](C)CCCCO[C@H]1CN(C)Cc1ccc(C(=O)O)cc1	.	.	0.2
COc1ccc(CN(C)C[C@@H]2Oc3ccc(NS(=O)(=O)c4cn(C)cn4)cc3CC(=O)N([C@@H](C)CO)C[C@@H]2C)cc1	-4.4	-0.1	-0.6
C[C@H](CO)N1C[C@H](C)[C@H](CN(C)S(=O)(=O)c2cccs2)Oc2ccc(NC(=O)Nc3ccc(C(F)(F)F)cc3)cc2CC1=O	40.9	-21.5	-0.7
Cc1ccc(S(=O)(=O)Nc2cccc3c2O[C@@H](CN(C)Cc2ccc(C(=O)Nc4ccccc4N)cc2)[C@@H](C)CN([C@@H](C)CO)C3=O)cc1	64.4*	8.0	-0.8
C[C@@H]1CN([C@H](C)CO)C(=O)c2cccc(NS(=O)(=O)c3ccccc3)c2O[C@H]1CN(C)Cc1ccc(C(=O)Nc2ccccc2N)cc1	47.0	-10.3	.
C[C@@H]1CN([C@@H](C)CO)C(=O)c2cc(NS(C)(=O)=O)ccc2O[C@@H](C)CCCCO[C@H]1CN(C)C(=O)CCCN(C)C	.	.	-0.4
COc1ccc(S(=O)(=O)N(C)C[C@@H]2Oc3ncc(C#Cc4ccc(C(F)(F)F)cc4)cc3C(=O)N([C@H](C)CO)C[C@@H]2C)cc1	82.4*	-4.2	.
C[C@H](CO)N1C[C@H](C)[C@H](CN(C)Cc2ccc3c(c2)OCO3)Oc2ccc(NC(=O)Nc3ccc4c(c3)OCO4)cc2CC1=O	12.8	-7.8	1.4
COc1ccc(S(=O)(=O)Nc2ccc3c(c2)CC(=O)N([C@H](C)CO)C[C@@H](C)[C@@H](CN(C)S(=O)(=O)c2ccc(C)cc2)O3)cc1	61.3*	8.5	-1.1
C[C@H]1CN([C@@H](C)CO)C(=O)Cc2cc(NC(=O)Nc3ccc(F)cc3)ccc2O[C@H]1CN(C)Cc1ccc2c(c1)OCO2	2.6	-2.5	.
C[C@@H]1CCCCO[C@@H](CN(C)CC2CCCCC2)[C@@H](C)CN([C@H](C)CO)C(=O)c2cc(NC(=O)Nc3ccc(F)cc3)ccc2O1	70.5*	-15.3	.
C[C@@H]1CCCCO[C@H](CN(C)Cc2ccc(C(F)(F)F)cc2)[C@H](C)CN([C@H](C)CO)C(=O)c2cc(NC(=O)Nc3cccc4ccccc34)ccc2O1	.	.	0.8
Cc1ccc(S(=O)(=O)N(C)C[C@H]2Oc3ccc(NC(=O)Nc4ccc(C(F)(F)F)cc4)cc3CC(=O)N([C@@H](C)CO)C[C@@H]2C)cc1	1.6	-4.6	.
Cc1ccc(S(=O)(=O)N(C)C[C@H]2Oc3c(NC(=O)c4nc5ccccc5s4)cccc3C(=O)N([C@H](C)CO)C[C@@H]2C)cc1	88.9*	-17.5	.
O=C(N/N=C/c1cc(I)cc(I)c1O)c1ccccn1	91.4*	-107.1	-0.1
C[C@@H]1CN([C@@H](C)CO)C(=O)c2cc(NC(=O)Nc3ccc4c(c3)OCO4)ccc2O[C@@H]1CN(C)Cc1ccc(C(F)(F)F)cc1	68.0*	.	-1.7
Cc1ccc(S(=O)(=O)N(C)C[C@H]2Oc3ccc(NC(=O)Nc4ccc(C(F)(F)F)cc4)cc3C(=O)N([C@@H](C)CO)C[C@H]2C)cc1	64.1*	-36.4	0.0
C[C@@H]1CN([C@H](C)CO)C(=O)Cc2cc(NC(=O)Cc3ccccc3)ccc2O[C@H]1CN(C)Cc1ccc(C(=O)Nc2ccccc2N)cc1	29.9	-19.7	0.6
COc1ccc(S(=O)(=O)Nc2ccc3c(c2)C(=O)N([C@H](C)CO)C[C@H](C)[C@H](CN(C)S(=O)(=O)c2ccc(C)cc2)OCCCC[C@@H](C)O3)cc1	33.1	-5.3	-0.5
C[C@@H]1CN([C@@H](C)CO)C(=O)Cc2cc(NS(=O)(=O)c3ccc(Cl)cc3)ccc2O[C@H]1CN(C)Cc1ccccc1	.	.	0.2
Cc1ccc(S(=O)(=O)Nc2cccc3c2O[C@H](CN(C)C(=O)NC(C)C)[C@@H](C)CN([C@@H](C)CO)C3=O)cc1	-25.7	11.7	.
C[C@@H]1CN([C@H](C)CO)C(=O)Cc2cc(NC(=O)Nc3cccc4ccccc34)ccc2O[C@H]1CN(C)Cc1ccc(C(F)(F)F)cc1	58.7*	-53.8	0.2
C[C@H](CO)N1C[C@H](C)[C@H](CN(C)Cc2ccc(C(F)(F)F)cc2)Oc2c(NC(=O)CCCCCC(=O)Nc3ccccc3N)cccc2C1=O	73.4*	8.9	1.1
SMILES	T cruzi HTS	INS-1E ATP HTS	A1 apoptosis 2
C[C@H](CO)N1C[C@H](C)[C@@H](CN(C)Cc2ccc(Oc3ccccc3)cc2)Oc2ccc(NC(=O)C3CCCCC3)cc2CC1=O	.	.	0.3
O=C(O)CCCCCCC(=O)N/N=C/c1cccc(Br)c1	-4.9	14.3	1.4
C[C@@H]1CN([C@@H](C)CO)C(=O)c2cc(NS(C)(=O)=O)ccc2O[C@H]1CN(C)Cc1ccc(-c2ccccc2)cc1	-1.1	-1.3	-0.3
Cc1ccc(S(=O)(=O)Nc2ccc3c(c2)C(=O)N([C@H](C)CO)C[C@@H](C)[C@H](CN(C)Cc2ccc(C(=O)Nc4ccccc4N)cc2)O3)cc1	42.0	-4.9	1.0
C[C@H]1CN([C@@H](C)CO)C(=O)Cc2cc(NC(=O)Nc3cccc4ccccc34)ccc2O[C@@H]1CN(C)Cc1ccc(Oc2ccccc2)cc1	70.4*	-20.4	1.4
C[C@H](CO)N1C[C@H](C)[C@H](CN(C)Cc2ccc(C(=O)Nc3ccccc3N)cc2)Oc2c(NC(=O)c3ccncc3)cccc2C1=O	-27.3	-4.0	1.6
C[C@H]1CN([C@@H](C)CO)C(=O)c2cccc(NC(=O)c3nc4ccccc4s3)c2O[C@H]1CN(C)C(=O)Nc1ccc(C(F)(F)F)cc1	78.6*	-72.7	-0.5
CCCC(O)C#Cc1cnc2c(c1)C(=O)N([C@H](C)CO)C[C@H](C)[C@H](CN(C)S(=O)(=O)c1ccc(F)cc1)O2 (stereo partly specified)	17.8	.	0.1
C[C@H]1CN([C@@H](C)CO)C(=O)c2cccc(NC(=O)Nc3ccccc3)c2O[C@@H]1CN(C)S(=O)(=O)c1cccs1	-1.7	2.5	.
C[C@H](CO)N1C[C@H](C)[C@H](CN(C)S(=O)(=O)c2ccccc2)Oc2ccc(NS(=O)(=O)c3cn(C)cn3)cc2C1=O	3.6	.	.
Cc1noc(C)c1S(=O)(=O)Nc1ccc2c(c1)C(=O)N([C@H](C)CO)C[C@@H](C)[C@@H](CN(C)Cc1ccc(Cl)c(Cl)c1)O2	4.6	-7.8	.
C[C@@H]1CN([C@@H](C)CO)C(=O)Cc2cc(NC(=O)Nc3cccc4ccccc34)ccc2O[C@H]1CN(C)Cc1ccc(-c2ccccc2)cc1	.	.	0.9

Screening data from PubChem.
